From ChEMBL document CHEMBL1649139, “A novel gene, erm(41), confers inducible macrolide resistance to clinical isolates of Mycobacterium abscessus but is absent from Mycobacterium chelonae” (2009)
Converted amounts (≈) assume the structure as drawn. Numbered stars: 1 amine (or outer) side, 2 acyl side, 3 side chain; on linkers, the order of the positions; unused ones are H or OH. Bridge positions count the residues as written; N and C are the ends. Square brackets hold non-standard residues; d marks the D form. Peptide text beside a SMILES is read from it. * marks the point of attachment. X1 = O=C1C[C@@H](C(=O)[*:2])N([*:1])C[C@H]1CS[C@@H]1CN2CCC1CC2; NMePhe(4-NMe2) = CN[C@@H](Cc1ccc(N(C)C)cc1)C(=O)O; Picolinoyl(3-OH) = O=C(c1ncccc1O)*; Phg = N[C@H](C(=O)O)c1ccccc1; dAbu = CC[C@@H](N)C(=O)O

Legend:
Format in all cases: functional
[1] = system: Mycobacteroides abscessus; assay: Antimicrobial activity against Mycobacterium abscessus isolate MC879 on day 4 by broth microdilution method; details: isolate MC879, 96 h
[2] = system: Mycobacteroides abscessus; assay: Antimicrobial activity against Mycobacterium abscessus isolate MC879 at day 7 by broth microdilution method; details: isolate MC879, 168 h
Method in brief: (§1)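 Clarithromycin MIC by broth microdilution following CLSI guidelines. Organisms were preincubated […], for 3 days before the assay. This allowed at least two generations, judged by the rise in turbidity. The MIC was read at the stated day, with incubation extended from day 3 to as long as 14 days.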

[3] = system: Mycolicibacterium smegmatis; assay: Antimicrobial activity against Mycobacterium smegmatis transformed with erm allele Mycobacterium abscessus isolate MC1082 preincubated with 2 ug/ml erythromycin for 20 to 24 hrs by broth microdilution method
[4] = system: Mycolicibacterium smegmatis; assay: Antimicrobial activity against Mycobacterium smegmatis transformed with erm allele Mycobacterium abscessus isolate MAB30 preincubated with 2 ug/ml erythromycin for 20 to 24 hrs by broth microdilution method
[5] = system: Mycolicibacterium smegmatis; assay: Antimicrobial activity against Mycobacterium smegmatis transformed with erm allele Mycobacterium abscessus isolate MC958 preincubated with 2 ug/ml erythromycin for 20 to 24 hrs by broth microdilution method
[6] = system: Mycobacteroides abscessus; assay: Antimicrobial activity against Mycobacterium abscessus isolate MC1028 at day 7 by broth microdilution method; details: isolate MC1028, 168 h
Method in brief: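 Clarithromycin MIC by CLSI-conforming broth microdilution. Before testing, cultures were preincubated for 3 days, either in medium alone or in clarithromycin or erythromycin (tested range 0.01–1 μg/ml). Preincubation ran for at least two generations, judged by turbidity increase. Plates were read on day 3 and on extended incubation at days 5 to 14.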

[7] = system: Mycolicibacterium smegmatis; assay: Antimicrobial activity against Mycobacterium smegmatis transformed with erm allele Mycobacterium abscessus isolate MC719 preincubated with 2 ug/ml erythromycin for 20 to 24 hrs by broth microdilution method
[8] = system: Mycolicibacterium smegmatis; assay: Antimicrobial activity against Mycobacterium smegmatis transformed with erm allele Mycobacterium abscessus isolate MC958 by broth microdilution method
[9] = system: Mycolicibacterium smegmatis; assay: Antimicrobial activity against Mycobacterium smegmatis transformed with erm allele Mycobacterium abscessus isolate MAB30 by broth microdilution method
[10] = system: Mycobacteroides abscessus; assay: Antimicrobial activity against Mycobacterium abscessus isolate MC879 at day 5 preincubated with 0.1 ug/ml for 3 days by broth microdilution method
Method in brief: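 To test inducible resistance, cultures were preincubated for 3 days in clarithromycin or erythromycin, within 0.01–1 μg/ml. The period was set so cultures passed at least two generations, judged by turbidity increase. Clarithromycin MIC was then determined by CLSI-conforming broth microdilution and read on the stated day, from day 3 up to 14.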

[11] = system: Mycolicibacterium smegmatis; assay: Antimicrobial activity against Mycobacterium smegmatis transformed with erm allele Mycobacterium abscessus isolate MC879 by broth microdilution method
[12] = system: Mycolicibacterium smegmatis; assay: Antimicrobial activity against Mycobacterium smegmatis transformed with erm allele Mycobacterium abscessus isolate MC719 by broth microdilution method
[13] = system: Mycolicibacterium smegmatis; assay: Antimicrobial activity against Mycobacterium smegmatis transformed with erm allele Mycobacterium abscessus isolate MC1028 preincubated with 2 ug/ml erythromycin for 20 to 24 hrs by broth microdilution method
[14] = system: Mycolicibacterium smegmatis; assay: Antimicrobial activity against Mycobacterium smegmatis transformed with erm allele Mycobacterium abscessus isolate MC720 by broth microdilution method
[15] = system: Mycolicibacterium smegmatis; assay: Antimicrobial activity against Mycobacterium smegmatis transformed with erm allele Mycobacterium abscessus isolate MC879 preincubated with 2 ug/ml erythromycin for 20 to 24 hrs by broth microdilution method
[16] = system: Mycobacteroides abscessus; assay: Antimicrobial activity against Mycobacterium abscessus isolate MC958 at day 7 by broth microdilution method; details: isolate MC958, 168 h; method in brief: as §1
[17] = system: Mycolicibacterium smegmatis; assay: Antimicrobial activity against Mycobacterium smegmatis transformed with erm allele Mycobacterium abscessus isolate MC1028 by broth microdilution method
[18] = system: Mycolicibacterium smegmatis; assay: Antimicrobial activity against Mycobacterium smegmatis transformed with erm allele Mycobacterium abscessus isolate MC720 preincubated with 2 ug/ml erythromycin for 20 to 24 hrs by broth microdilution method
[19] = system: Mycobacteroides abscessus; assay: Antimicrobial activity against Mycobacterium abscessus isolate MC1028 on day 4 by broth microdilution method; details: isolate MC1028, 96 h
[20] = system: Mycolicibacterium smegmatis; assay: Antimicrobial activity against Mycobacterium smegmatis transformed with erm allele Mycobacterium abscessus isolate MC1082 by broth microdilution method
[21] = system: Mycolicibacterium smegmatis; assay: Antimicrobial activity against Mycobacterium smegmatis transformed with erm allele Mycobacterium abscessus isolate MC879-2 preincubated with 2 ug/ml erythromycin for 20 to 24 hrs by broth microdilution method
[22] = system: Mycolicibacterium smegmatis; assay: Antimicrobial activity against Mycobacterium smegmatis transformed with erm allele Mycobacterium abscessus isolate MC879-2 by broth microdilution method
[23] = system: Mycobacteroides abscessus; assay: Antimicrobial activity against Mycobacterium abscessus isolate MC958 on day 4 by broth microdilution method; details: isolate MC958, 96 h

Structure (SMILES) | MIC [1] [µg/mL] | MIC [2] [µg/mL] | MIC [3] [µg/mL] | MIC [4] [µg/mL] | MIC [5] [µg/mL] | MIC [6] [µg/mL] | MIC [7] [µg/mL] | MIC [8] [µg/mL] | MIC [9] [µg/mL] | MIC [10] [µg/mL] | MIC [11] [µg/mL] | MIC [12] [µg/mL] | MIC [13] [µg/mL] | MIC [14] [µg/mL] | MIC [15] [µg/mL] | MIC [16] [µg/mL] | MIC [17] [µg/mL] | MIC [18] [µg/mL] | MIC [19] [µg/mL] | MIC [20] [µg/mL] | further results
CCC[C@@H]1C[C@@H](C(=O)N[C@@H]([C@H]2O[C@H](SC)[C@H](O)[C@@H](O)[C@H]2O)[C@H](C)Cl)N(C)C1 [CLINDAMYCIN] | 64 (≈ 151 µM) | > 256 | 32 | 32 | > 512 | > 256 | > 512 | 64 (≈ 151 µM) | 32 (≈ 75.3 µM) | 64 (≈ 151 µM) | 64 (≈ 151 µM) | 64 (≈ 151 µM) | 32 | 64 (≈ 151 µM) | > 512 | > 256 | 32 (≈ 75.3 µM) | > 512 | 64 (≈ 151 µM) | 32 (≈ 75.3 µM) | 
CC[C@H]1OC(=O)[C@H](C)[C@@H](O[C@H]2C[C@@](C)(OC)[C@@H](O)[C@H](C)O2)[C@H](C)[C@@H](O[C@@H]2O[C@H](C)C[C@H](N(C)C)[C@H]2O)[C@](C)(O)C[C@@H](C)C(=O)[C@H](C)[C@@H](O)[C@]1(C)O [ERYTHROMYCIN] |  |  | 4 | 4 | > 128 |  | > 128 | 32 (≈ 43.6 µM) | 4 (≈ 5.45 µM) |  | 32 (≈ 43.6 µM) | 32 (≈ 43.6 µM) | 4 | 32 (≈ 43.6 µM) | > 128 |  | 4 (≈ 5.45 µM) | > 128 |  | 4 (≈ 5.45 µM) | MIC [21]: > 128 µg/mL; MIC [22]: 32 µg/mL (≈ 43.6 µM)
CC[C@H]1NC(=O)[C@@H](NC(=O)c2ncccc2O)[C@@H](C)OC(=O)[C@H](c2ccccc2)NC(=O)[C@@H]2CC(=O)[C@H](CS[C@@H]3CN4CCC3CC4)CN2C(=O)[C@H](Cc2ccc(N(C)C)cc2)N(C)C(=O)[C@@H]2CCCN2C1=O [QUINUPRISTIN] ({Picolinoyl(3-OH)}-T[dAbu]P[NMePhe(4-NMe2)][X1][Phg]; ester 1-C) | 64 (≈ 62.6 µM) | > 256 | 128 | 128 | 128 | > 256 | 128 | 128 (≈ 125 µM) | 128 (≈ 125 µM) | 64 (≈ 62.6 µM) | 128 (≈ 125 µM) | 128 (≈ 125 µM) | 128 | 128 (≈ 125 µM) | 128 | > 256 | 128 (≈ 125 µM) | 128 | 64 (≈ 62.6 µM) | 128 (≈ 125 µM) | 
CC[C@H]1OC(=O)[C@H](C)C(=O)[C@H](C)[C@@H](O[C@@H]2O[C@H](C)C[C@H](N(C)C)[C@H]2O)[C@](C)(OC)C[C@@H](C)C(=O)[C@H](C)[C@H]2N(CCCCn3cnc(-c4cccnc4)c3)C(=O)O[C@]12C [TELITHROMYCIN] | 32 (≈ 39.4 µM) | > 128 | 4 | 4 | > 128 | > 128 | > 128 | 8 (≈ 9.85 µM) | 4 (≈ 4.93 µM) |  | 8 (≈ 9.85 µM) | 8 (≈ 9.85 µM) | 4 | 8 (≈ 9.85 µM) | > 128 | > 128 | 4 (≈ 4.93 µM) | > 128 | 32 (≈ 39.4 µM) | 4 (≈ 4.93 µM) | MIC [23]: 32 µg/mL (≈ 39.4 µM)
